# Data published in paper PMC10073337 (Biochemistry, 2023).
# Marks after values point to notes of the source that are not given here.
# Tests used:
# [1] = molecular target: T1, Iodotyrosine deiodinase (Human, HsIYD) (Homo sapiens, UniProt Q6PHW0); test: Catalytic deiodination; type: biochemical; conditions: 100 mM potassium phosphate pH 7.4, 0.5% sodium dithionite
# T1 sequence (Q6PHW0 with tags, fused parts or gaps): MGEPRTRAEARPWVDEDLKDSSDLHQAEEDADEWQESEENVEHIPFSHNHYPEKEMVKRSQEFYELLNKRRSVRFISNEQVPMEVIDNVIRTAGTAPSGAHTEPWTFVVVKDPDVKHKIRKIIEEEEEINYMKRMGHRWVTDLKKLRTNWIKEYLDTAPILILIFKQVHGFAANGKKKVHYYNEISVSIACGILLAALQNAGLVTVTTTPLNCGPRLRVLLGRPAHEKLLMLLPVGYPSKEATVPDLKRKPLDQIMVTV
# [2] = molecular target: T2, IYD from Haliscomenobacter hydrossis (HhIYD) (Haliscomenobacter hydrossis, UniProt F4KU78); test: Catalytic deiodination; type: biochemical; conditions: I-Tyr turnover, pL 7.4, 100 mM potassium phosphate
# T2 sequence (F4KU78 1-222): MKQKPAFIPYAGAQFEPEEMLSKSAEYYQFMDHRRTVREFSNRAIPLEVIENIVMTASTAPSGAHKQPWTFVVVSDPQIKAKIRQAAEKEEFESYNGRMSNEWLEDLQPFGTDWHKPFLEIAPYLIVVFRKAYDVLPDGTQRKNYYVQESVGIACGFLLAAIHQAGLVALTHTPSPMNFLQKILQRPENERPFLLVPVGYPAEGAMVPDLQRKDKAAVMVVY
# [3] = molecular target: T3, HsIYD containing FMNox (Homo sapiens, UniProt Q6PHW0); test: Binding affinity to HsIYD containing oxidized FMN
# T3 sequence (Q6PHW0 with tags, fused parts or gaps): T1 sequence (Q6PHW0 with tags, fused parts or gaps)
# How it was run: (§1)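 HsIYD (residues 2–31 removed) was expressed as a SUMO fusion and purified by Ni2+ affinity and size exclusion. HhIYD carried a C-terminal His6 tag and was purified by Ni2+ affinity. Ligand was titrated into 3 μM enzyme in 110 mM potassium phosphate pH 7.4, stirred, at 25 °C. Flavin fluorescence (ex 450, em 516 nm) was read 2 min after each addition. Kd was fitted from fractional remaining fluorescence versus total enzyme and ligand.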
# [4] = molecular target: T4, HhIYD containing FMNox (Haliscomenobacter hydrossis, UniProt F4KU78); test: Binding affinity to HhIYD containing oxidized FMN
# T4 sequence (F4KU78 1-222): T2 sequence (F4KU78 1-222)
# How it was run: as §1
# [5] = free in neutral aqueous solution at 25 °C; cited from earlier work
# [6] = molecular target: T5, HsIYD reconstituted with FMN analogues (Homo sapiens, UniProt Q6PHW0); type: biochemical; conditions: I-Tyr as substrate, HsIYD reconstituted with the cofactor, pH 7.4
# T5 sequence (Q6PHW0 with tags, fused parts or gaps): T1 sequence (Q6PHW0 with tags, fused parts or gaps)
# How it was run: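 FMN was stripped from column-bound SUMO–HsIYD with 0.6 to 1.5 M guanidinium HCl, then the gradient was reversed. The protein was loaded with 200 μM flavin analogue for 4 h at 4 °C and washed. It was eluted with 250 mM imidazole, the tag was cleaved, and size exclusion followed. Turnover used 70–80 nM enzyme, 100 mM potassium phosphate pH 7.4, 0.5% dithionite and 25 °C, with HPLC product detection.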
# [7] = cited from earlier work
# [8] = Estimated phenol pKa and phenolate fraction of substrates; type: physicochemical; conditions: assay conditions of pH 7.4, based on estimated pKa
# [9] = molecular target: T6, HhIYD (Haliscomenobacter hydrossis, UniProt F4KU78); test: Competitive inhibition of I-Tyr dehalogenation by HhIYD; type: biochemical
# T6 sequence (F4KU78 1-222): T2 sequence (F4KU78 1-222)
# How it was run: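 His6-tagged HhIYD (70–80 nM final) was incubated with I-Tyr in 111 mM potassium phosphate pH 7.4 at 25 °C. Dithionite (5% in 5% sodium bicarbonate) was added at one-tenth volume as reductant. Deiodinated product was quantified by reverse-phase C18 HPLC. The test compound was included as a competitive inhibitor, giving Ki against the reduced enzyme.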
SMILES,Kd [3] [µM],Kd [4] [µM],kcat [6] [s^−1 × 10^−2],redox potential [5],further results
"N[C@@H](Cc1ccc(O)c(I)c1)C(=O)O [I-Tyr, iodotyrosine]",,,,,"Km [1]: 19 ± 3 µM; kcat [1]: 0.12 ± 0.008 s⁻¹; Km ([2]; D2O): 12 ± 4 µM; kcat ([2]; D2O): 0.41 ± 0.05 s⁻¹; Km ([2]; H2O, 9% glycerol): 13 ± 4 µM; kcat ([2]; H2O, 9% glycerol): 0.39 ± 0.05 s⁻¹; Km ([2]; H2O): 23 ± 4 µM; kcat ([2]; H2O): 0.64 ± 0.08 s⁻¹"
"N[C@@H](Cc1cc(I)c(O)c(I)c1)C(=O)O [I2-Tyr, diiodotyrosine]",,,,,pKa of the α-ammonium group [7]: 7.8
"COc1cc2c(cc1C)nc1c(=O)[nH]c(=O)nc-1n2C[C@H](O)[C@H](O)[C@H](O)COP(=O)(O)O [8-MeO-FMN, 8-methoxy-desmethylFMN]",,,9.0 ± 0.3,−260^c mV,
Cc1cc2c(cc1Cl)nc1c(=O)[nH]c(=O)nc-1n2C[C@H](O)[C@H](O)[C@H](O)COP(=O)(O)O [7-Cl-FMN],,,3.3 ± 0.2,−128^d mV,
"N#Cc1cc(C[C@H](N)C(=O)O)cc(I)c1O [I-CN-Tyr, 3-cyano-5-iodotyrosine]",7 ± 0.03,7.3 ± 0.4,,,fraction existing in phenolate form [8]: 98%
"N[C@@H](Cc1ccc(O)c(F)c1)C(=O)O [fluorotyrosine, 3-fluorotyrosine]",,,,,Ki [9]: 10.7 ± 0.1 µM

# Further lines, with some results ahead:
Kd [3] [µM],Kd [4] [µM],kcat [6] [s^−1 × 10^−2],SMILES,redox potential [5],further results
0.9 ± 0.1,6.9 ± 0.3,,"N[C@@H](Cc1cc(F)c(O)c(I)c1)C(=O)O [I-F-Tyr, 3-fluoro-5-iodotyrosine]",,
,,5.2 ± 0.2,"Cc1cc2nc3c(=O)[nH]c(=O)nc-3n(C[C@H](O)[C@H](O)[C@H](O)COP(=O)(O)O)c2cc1C [FMN, Flavin Mononucleotide]",−205^d mV,
6.3 ± 0.3,4.3 ± 0.4,,"COc1cc(C[C@H](N)C(=O)O)cc(I)c1O [I-MeO-Tyr, 3-iodo-5-methoxytyrosine]",,
2.6 ± 0.03,1.7 ± 0.1,,"Cc1cc(C[C@H](N)C(=O)O)cc(I)c1O [I-Me-Tyr, 3-Iodo-5-methyltyrosine]",,fraction existing in phenolate form [8]: 3.4%
